Experimental data from ChEMBL document CHEMBL2202989, “New adamantane phenylalkylamines with σ-receptor binding affinity and anticancer activity, associated with putative antagonism of neuropathic pain” (J Med Chem, 2012).

Tests used:
PC-3 = assay: Growth inhibition of human PC3 cells after 48 hrs by SRB assay; assay type: functional; details: PC-3, 48 h; for CC50: read-out: LC50 (the source's name)
Summary of the method: (§1)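 Cells grown in RPMI 1640 with 5% heat-inactivated FCS, 2 mM L-glutamine and antibiotics, 37 °C, 5% CO2. Seeded at 3500–30000 cells/well and left 24 h before dosing. DMSO solutions added at 10-fold dilutions from 100 to 0.01 μM for 48 h. Cells TCA-fixed and SRB-stained, absorbance read at 540 nm; GI50 derived against the time-zero plate.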

HCT-116 = assay: Growth inhibition of human HCT116 cells after 48 hrs by SRB assay; assay type: functional; details: HCT-116, 48 h; for CC50: read-out: LC50 (the source's name); summary of the method: as §1
[1] = Displacement of [3H]1,3-di-otolylguanidine from sigma 2 receptor in rat cerebral cortex membranes; assay type: cell membranes, Membrane
Summary of the method: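 Rat cerebral cortex membranes incubated with 5 nM [3H]DTG plus 300 nM (+)-pentazocine to mask σ1 sites, together with a range of test concentrations, 2 h at 22 °C in Tris-HCl, pH 7.4. Nonspecific binding defined with 10 μM haloperidol.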

BXPC-3 [2] = assay: Growth inhibition of human BxPC3 cells after 48 hrs by SRB assay; assay type: functional; details: BXPC-3, 48 h; summary of the method: as §1
IGROV-1 = assay: Growth inhibition of human IGROV1 cells after 48 hrs by SRB assay; assay type: functional; details: IGROV-1, 48 h; summary of the method: as §1
MCF7 = assay: Growth inhibition of human MCF7 cells after 48 hrs by SRB assay; assay type: functional; details: MCF7, 48 h; for CC50: read-out: LC50 (the source's name); summary of the method: as §1
HCT-15 = assay: Growth inhibition of human HCT15 cells after 48 hrs by SRB assay; assay type: functional; details: HCT-15, 48 h; for CC50: read-out: LC50 (the source's name); summary of the method: as §1
HUVEC = assay: (§2) Growth inhibition of human HUVEC cells after 48 hrs by SRB assay; assay type: cell-based; details: huvec, 48 h; summary of the method: as §1
[3] = as §2; assay type: cell-based; details: HUVEC cells; summary of the method: as §1
NHDF = assay: (§3) Growth inhibition of human NHDF cells after 48 hrs by SRB assay; assay type: cell-based; details: nhdf, 48 h; summary of the method: as §1
[4] = as §3; assay type: cell-based; details: NHDF cells; summary of the method: as §1
[5] = Displacement of [3H]batrachotoxin benzoate from Na+ channel after 60 mins by liquid scintillation counting
Summary of the method: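 Na+ channel site 2 binding: vesicle preparation (150−500 μg protein) incubated 60 min with 20−25 nM [3H]BTX-B and 50 μg Leiurius quinquestriatus venom. Buffer was 130 mM choline chloride, 50 mM HEPES/Tris pH 7.4, glucose, MgSO4, KCl, BSA. Filtered on GF/C with cold washes; scintillation counting. Nonspecific binding defined with 250 μM veratridine.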

HL-60(TB) = assay: Growth inhibition of human HL-60(TB) cells after 48 hrs by SRB assay; assay type: functional; details: HL-60, 48 h
Summary of the method: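 Cells kept in RPMI 1640 with 5% FCS at 37 °C, 5% CO2, and seeded 24 h before dosing. Compound given from DMSO at 10-fold dilutions, 100 to 0.01 μM, for 48 h. Cells fixed with TCA, stained with SRB, absorbance read at 540 nm. GI50 taken from a time-zero plate.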

[6] = Growth inhibition of human MSC cells after 48 hrs by SRB assay; assay type: cell-based; summary of the method: as §1
DU-145 = assay: Growth inhibition of human DU145 cells after 48 hrs by SRB assay; assay type: functional; details: DU-145, 48 h; for CC50: read-out: LC50 (the source's name); summary of the method: as §1
U-251 = assay: Growth inhibition of human U251 cells after 48 hrs by SRB assay; assay type: functional; details: U-251, 48 h; for CC50: read-out: LC50 (the source's name); summary of the method: as §1
SK-HEP1 = assay: Growth inhibition of human SKHEP1 cells after 48 hrs by SRB assay; assay type: functional; details: SK-HEP1, 48 h; for CC50: read-out: LC50 (the source's name); summary of the method: as §1
[7] = target: Sigma non-opioid intracellular receptor 1 (Homo sapiens, UniProt Q99720); assay: Displacement of [3H]-(+)-pentazocine from sigma 1 receptor in human Jurkat cell membrane; assay type: cell membranes
Summary of the method: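 Jurkat cell membranes incubated with 8 nM [3H](+)-pentazocine and a range of test concentrations for 2 h at 22 °C in Tris-HCl buffer, pH 7.4. Nonspecific binding defined with 10 μM haloperidol. Run in triplicate.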

MIA PaCa-2 = assay: Growth inhibition of human MIAPaCa2 cells after 48 hrs by SRB assay; assay type: functional; details: MIA PaCa-2, 48 h; summary of the method: as §1
BXPC-3 [8] = assay: Antitumor activity against human BxPC3 cells xenografted in SCID mouse assessed as tumor growth inhibition at 70 mg/kg, ip administered twice a week for three cycles measured after 3 cycles relative to control; assay type: functional; details: BXPC-3, ip, route intraperitoneal, read-out: TGI
Summary of the method: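 BxPC3 xenografts were grown in SCID mice from inocula of 10^6 exponentially growing cells, with 10 mice (20 tumors) per group. Treatment started ip once tumors averaged about 100 mm3. The test agent was given in 5% Tween 80 and gemcitabine in water for injection. Tumor volume was measured by caliper twice weekly and %ΔT/ΔC was computed; two-tailed Student's t test.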

[9] = read-out: LC50 (the source's name)

Sequence of Sigma non-opioid intracellular receptor 1 (Q99720 whole entry): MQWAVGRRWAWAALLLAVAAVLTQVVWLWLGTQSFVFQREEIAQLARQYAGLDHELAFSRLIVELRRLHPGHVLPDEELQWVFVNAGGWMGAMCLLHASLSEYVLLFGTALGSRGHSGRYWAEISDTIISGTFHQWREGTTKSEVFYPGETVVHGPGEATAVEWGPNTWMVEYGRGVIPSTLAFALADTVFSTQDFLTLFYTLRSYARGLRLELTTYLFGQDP

SMILES | GI50 (PC-3) [µM] | TGI (PC-3) [µM] | GI50 (HCT-116) [µM] | TGI (HCT-116) [µM] | CC50 (HCT-116) [µM] | IC50 [1] [µM] | GI50 (BXPC-3 [2]) [µM] | LC50 (BXPC-3 [2]) [µM] | TGI (BXPC-3 [2]) [µM] | GI50 (MCF7) [µM] | TGI (MCF7) [µM] | CC50 (MCF7) [µM] | LC50 (NHDF) [µM] | TGI (NHDF) [µM] | GI50 at 48 h [4] [µM] | IC50 [5] [µM] | GI50 (U-251) [µM] | TGI (U-251) [µM] | CC50 (U-251) [µM] | IC50 [7] [µM] | other results
c1ccc(C(c2ccc(CCCN3CCNCC3)cc2)C23CC4CC(CC(C4)C2)C3)cc1 (stereo not drawn) | 3.06 | 5.71 | 2.96 | 5.85 | 0.00874 | 0.461 | 3.38 | 0.00944 | 6.41 | 3.1 | 5.97 | 0.00884 | 9.58 | 6.82 | 4.07 | > 1 | 3.3 | 5.87 | 0.00844 | 0.042 | CC50 (PC-3): 0.00837 µM; GI50 (IGROV-1): 3.29 µM; TGI (IGROV-1): 6.34 µM; CC50 (IGROV-1; [9]): 0.00939 µM; GI50 (HCT-15): 3.15 µM; TGI (HCT-15): 6.13 µM; CC50 (HCT-15): 0.00911 µM; LC50 (HUVEC): 100 µM; TGI (HUVEC): 7.17 µM; GI50 at 48 h [3]: 3.97 µM; GI50 (HL-60(TB)): 0.00301 µM; TGI (HL-60(TB)): 0.00822 µM; CC50 (HL-60(TB); [9]): 0.1 µM; TGI [6]: 7.28 µM; GI50 (DU-145): 2.83 µM; TGI (DU-145): 5.65 µM; CC50 (DU-145): 0.00846 µM; GI50 (SK-HEP1): 3.67 µM; TGI (SK-HEP1): 6.19 µM; CC50 (SK-HEP1): 0.0087 µM
Nc1ccn([C@@H]2O[C@H](CO)[C@@H](O)C2(F)F)c(=O)n1 [GEMCITABINE] | – | – | – | – | – | – | 3.64 | – | 9.05 | – | – | – | – | – | – | – | – | – | – | – | GI50 (MIA PaCa-2): 35.8 µM; TGI (MIA PaCa-2): 100 µM; CC50 (MIA PaCa-2; [9]): 0.1 µM; inhibition in vivo at 70 mg/kg (BXPC-3 [8]): 38.1%
c1ccc(CN2CCN(CCCc3ccc(C(c4ccccc4)C45CC6CC(CC(C6)C4)C5)cc3)CC2)cc1 (stereo not drawn) | – | – | 7.72 | 39.7 | 0.0829 | 0.0283 | 36.8 | 0.1 | 100 | 6.76 | 61.7 | 0.1 | 100 | 100 | 39.5 | 0.0115 | 36.4 | 79.1 | 0.1 | 0.0361 | –
c1ccc(C(c2ccc(CCCN3CCCCC3)cc2)C23CC4CC(CC(C4)C2)C3)cc1 (stereo not drawn) | 3.92 | 7.32 | 3.37 | 5.99 | 0.00861 | 0.013 | 3.78 | 0.00917 | 6.47 | 2.41 | 6.07 | 0.00963 | 9.47 | 6.15 | 2.83 | > 0.1 | 4.61 | 7.19 | 0.00977 | 0.0123 | CC50 (PC-3): 0.0107 µM; GI50 (HCT-15): 3.89 µM; TGI (HCT-15): 6.78 µM; CC50 (HCT-15): 0.00968 µM; LC50 (HUVEC): 9.18 µM; TGI (HUVEC): 6.23 µM; GI50 at 48 h [3]: 3.27 µM; TGI [6]: 1.93 µM; GI50 (DU-145): 5.18 µM; TGI (DU-145): 8.17 µM; CC50 (DU-145): 0.0112 µM; GI50 (SK-HEP1): 3.25 µM; TGI (SK-HEP1): 5.97 µM; CC50 (SK-HEP1): 0.00868 µM
